Assay results pooled from the literature.
Compare with care: the assays were run in different laboratories.

| SMILES | assay | test system | conditions | endpoint | result |
| --- | --- | --- | --- | --- | --- |
| CN(C)C(=O)c1ccc(-c2c(-c3ccccn3)nc3n2CCC3)cc1 | metabolic stability | rat, hepatocytes | – | hepatocyte CLint | < 1 µL/min/10⁶ cells |
| Cc1ccc(C(=O)N(CCCN)[C@@H](c2oc3cc(Cl)ccc3c(=O)c2Cc2ccccc2)C(C)C)cc1 | – | human, plasma | intravenous, 6 mg/m², single dose, patients, infusion | clearance | 23.6 mL/min |
| Cc1c(C(=O)NN2CCCC(O)C2)nc(-c2ccc(Cl)cc2Cl)n1-c1ccc(OS(=O)(=O)CCC(F)(F)F)cc1 (centres unmarked) | shake flask | aqueous buffer | pH 7.4 | logD | 3.8 |
| COc1ccnc(-c2nc3ccccn3c2Nc2ccc(F)cc2)c1 | metabolic stability | rat, hepatocytes | – | hepatocyte CLint | 190 µL/min/10⁶ cells |
| c1ccc(-c2nc(NCc3nc4ccccc4o3)c3ccccc3n2)nc1 | metabolic stability | human, liver microsomes | – | microsomal CLint | 47 µL/min/mg |
| CCOC(=O)C1=C(C)N/C(=C/c2ccn(-c3ccc(C(F)(F)F)cc3)c2)C1=O | HPLC | – | pH 7.4 | chromatographic logD | 3.4 |
| COc1cccnc1-c1nc2ccccn2c1Nc1ccc(F)cc1 | metabolic stability | rat, hepatocytes | – | hepatocyte CLint | 29 µL/min/10⁶ cells |
| c1cnc2ccc(Nc3nc(NC4CC4)c4nc[nH]c4n3)cc2c1 | – | human, plasma | oral, 800 mg/m², patients | CL/F | 76.6 L/h |
| COc1ccc2nc(-c3cc(N(C)C)ccn3)c(N(C)c3ccc(F)cc3)n2c1 | metabolic stability | rat, hepatocytes | – | hepatocyte CLint | > 300 µL/min/10⁶ cells |
| COc1cc(C(=O)NC2CCN(C)CC2)c(F)cc1Nc1ncc(C(F)(F)F)c(Oc2cccc3c2C(=O)N(C)C3)n1 | – | human, plasma | oral, 25 mg, multiple doses, once daily, patients | CL/F | 8.34 L/h |
| CCNCCCNC/C=C\CNCCCNCC | – | human, plasma | intravenous, 200 mg, patients, infusion | clearance | 3140 mL/min |
| Cc1cccc(N2CCN(c3nc(-c4ccccn4)nc4ccccc34)CC2)n1 | metabolic stability | human, liver microsomes | – | microsomal CLint | 165 µL/min/mg |
| CS(=O)(=O)CCC#N | – | human, plasma | oral, 1000 mg, single dose, fasted | CL/F | 0.233 mL/min/kg |
| C[C@@H](C(=O)NC1Cc2ccccc2C1)c1ccccc1 | metabolic stability | rat, liver microsomes | 1 µM | microsomal CLint | > 200 µL/min/mg |
| c1ccc(-c2nc(N3CCCC3c3ccccn3)c3ccccc3n2)nc1 (centres unmarked) | metabolic stability | human, liver microsomes | – | microsomal CLint | 62 µL/min/mg |
| OC[C@H]1O[C@@H](c2ccc(Cl)c(Cc3ccc(O[C@H]4CCOC4)cc3)c2)[C@H](O)[C@@H](O)[C@@H]1O | – | human, plasma | oral, multiple doses, steady state | CL/F | 8.99 L/h |
| c1ccc(-c2nc(NCCn3cnc4ccccc43)c3ccccc3n2)nc1 | metabolic stability | human, liver microsomes | – | microsomal CLint | 150 µL/min/mg |
| COc1ccc2nc(-c3ccccn3)c(N(C)c3ccc(F)cc3)n2c1 | metabolic stability | rat, hepatocytes | – | hepatocyte CLint | > 300 µL/min/10⁶ cells |
| c1ccc(-c2nc(N3CCN(c4ccccn4)CC3)c3ccccc3n2)nc1 | metabolic stability | human, liver microsomes | – | microsomal CLint | 79 µL/min/mg |
| CC(C)(C)[Si](C)(C)OCCCN(c1ccc(F)cc1)c1c(-c2ccccn2)nc2ccccn12 | metabolic stability | rat, hepatocytes | – | hepatocyte CLint | 42 µL/min/10⁶ cells |
| COc1ccc(Nc2nc(-c3ccccn3)nc3ccccc23)cc1 | metabolic stability | human, liver microsomes | – | microsomal CLint | 73 µL/min/mg |
| OC[C@H]1O[C@@H](c2ccc(Cl)c(Cc3ccc(O[C@H]4CCOC4)cc3)c2)[C@H](O)[C@@H](O)[C@@H]1O | – | human, urine | oral, 100 mg, single dose | renal clearance | 15 mL/min |
| CC(C)CCN(c1ccc(F)cc1)c1c(-c2ccccn2)nc2ccccn12 | metabolic stability | rat, hepatocytes | – | hepatocyte CLint | > 300 µL/min/10⁶ cells |
